Experimental data as given in ChEMBL document CHEMBL1125865, “Synthesis, antibacterial activities, and pharmacological properties of enantiomers of temafloxacin hydrochloride” (J Med Chem, 1991).
In brackets after ≈: the same amount, converted by molar mass.

Tests used:
Rattus norvegicus [1] = test: Effect on the spontaneous locomotor activity of rats at 0-15 min upon ip administration of the compounds at a dose of 1 mg/kg; format: functional; conditions: route intraperitoneal
Procedure, shortened: (§1)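 Rats were given test agent or methylcellulose vehicle (ip or po, per line), with treatments in random order. 30 min after dosing, each rat went into an individual circular activity chamber. Locomotion was counted as photocell-beam interruptions, recorded at 15 and 60 min from test start and reported as mean counts ± SEM.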

Staphylococcus aureus [2] = test: The in vitro antibacterial activity as minimum inhibitory concentration against Staphylococcus aureus A5177; format: functional
Procedure, shortened: (§2)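 Agar dilution: organisms grown overnight in BHI broth at 36 °C. Two-fold dilutions of a 2000 μg/mL stock were made in BHI agar, giving 200 to 0.005 μg/mL final. Plates were inoculated with about 10^4 organisms and incubated 18 h at 36 °C. MIC is the lowest concentration with no visible growth.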

Escherichia coli [3] = test: Median dose against Escherichia coli Juhl in mouse after subcutaneous administration at a dose of 100xLD50 in TEST 2.; format: functional; conditions: sc
Procedure, shortened: (§3)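 CF-1 female mice (~20 g) were infected ip with 0.5 mL of an 18-h BHI broth culture diluted in 5% (w/v) hog gastric mucin to the stated multiple of LD50. The HCl salt was dissolved in distilled water and given sc or po, with the total dose split equally at 1 and 5 h post-infection. Groups of 10 mice received at least three dose levels; ten infected mice were left untreated. Deaths were recorded daily for 6 days. ED50 came from day-6 cumulative mortality using the trimmed logit method.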

Pseudomonas aeruginosa [4] = test: The in vitro antibacterial activity as minimum inhibitory concentration against Pseudomonas aeruginosa BMH10; format: functional
Procedure, shortened: (§4)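 Agar dilution in BHI agar. Organisms were grown overnight in BHI broth at 36 °C. Two-fold dilutions gave test concentrations from 200 to 0.005 μg/mL. Plates were inoculated with ~10^4 organisms and incubated 18 h at 36 °C. MIC was the lowest concentration with no visible growth.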

Escherichia coli [5] = test: The in vitro antibacterial activity as minimum inhibitory concentration against Escherichia coli SS; format: functional; procedure, shortened: as §4
[6] = Partition coefficient in octanol/water at pH 7.5 buffer.; format: physicochemical
Staphylococcus aureus [7] = test: The in vitro antibacterial activity as minimum inhibitory concentration against Staphylococcus aureus 45 RAR2; format: functional; procedure, shortened: as §4
Escherichia coli [8] = test: The in vitro antibacterial activity as minimum inhibitory concentration against Escherichia coli H-560; format: functional; procedure, shortened: as §4
Streptococcus equinus = test: The in vitro antibacterial activity as minimum inhibitory concentration against Streptococcus bovis A5169; format: functional; procedure, shortened: as §2
Pseudomonas aeruginosa [9] = test: Median dose against Pseudomonas aeruginosa A5007 in mouse after peroral administration at a dose of 100xLD50 in TEST 1.; format: functional; conditions: po; procedure, shortened: as §3
Burkholderia cepacia = test: The in vitro antibacterial activity as minimum inhibitory concentration against Pseudomonas cepacia 2961; format: functional; procedure, shortened: as §4
Streptococcus pyogenes [10] = test: The in vitro antibacterial activity as minimum inhibitory concentration against Streptococcus pyogenes EES61; format: functional; procedure, shortened: as §2
Staphylococcus aureus [11] = test: The in vitro antibacterial activity as minimum inhibitory concentration against Staphylococcus aureus ATCC 6538P; format: functional; procedure, shortened: as §2
Streptococcus pyogenes [12] = test: The in vitro antibacterial activity as minimum inhibitory concentration against Streptococcus pyogenes 930 Const; format: functional; procedure, shortened: as §2
Staphylococcus aureus [13] = test: Median dose against Staphylococcus aureus NCTC 10649 in mouse after subcutaneous administration at a dose of 100xLD50 in TEST 2.; format: functional; conditions: sc; procedure, shortened: as §3
Pseudomonas aeruginosa [14] = test: The in vitro antibacterial activity as minimum inhibitory concentration against Pseudomonas aeruginosa K799/WT; format: functional; procedure, shortened: as §4
Staphylococcus aureus [15] = test: Median dose against Staphylococcus aureus NCTC 10649 in mouse after peroral administration at a dose of 100xLD50 in TEST 1.; format: functional; conditions: po; procedure, shortened: as §3
Providencia stuartii = test: The in vitro antibacterial activity as minimum inhibitory concentration against Providencia stuartii CMX 640; format: functional; procedure, shortened: as §4
Pseudomonas aeruginosa [16] = test: The in vitro antibacterial activity as minimum inhibitory concentration against Pseudomonas aeruginosa A5007; format: functional; procedure, shortened: as §4
Micrococcus luteus [17] = test: The in vitro antibacterial activity as minimum inhibitory concentration against Micrococcus luteus ATCC 4698; format: functional; procedure, shortened: as §4
Staphylococcus aureus [18] = test: Median dose against Staphylococcus aureus NCTC 10649 in mouse after subcutaneous administration at a dose of 100xLD50 in TEST 1.; format: functional; conditions: sc; procedure, shortened: as §3
Pseudomonas aeruginosa [19] = test: Median dose against Pseudomonas aeruginosa A5007 in mouse after subcutaneous administration at a dose of 100xLD50 in TEST 1.; format: functional; conditions: sc; procedure, shortened: as §3
Streptococcus pneumoniae [20] = test: Median dose against Streptococcus pneumoniae 6303 in mouse after subcutaneous administration at a dose of 100xLD50 in TEST 1.; format: functional; conditions: sc; procedure, shortened: as §3
[21] = system: Staphylococcus epidermidis; test: The in vitro antibacterial activity as minimum inhibitory concentration against Staphylococcus epidermidis 3519; format: functional; procedure, shortened: as §2
Escherichia coli [22] = test: The in vitro antibacterial activity as minimum inhibitory concentration against Escherichia coli Juhl; format: functional; procedure, shortened: as §4
Escherichia coli [23] = test: Median dose against Escherichia coli Juhl in mouse after subcutaneous administration at a dose of 100xLD50 in TEST 1.; format: functional; conditions: sc; procedure, shortened: as §3
Acinetobacter = test: The in vitro antibacterial activity as minimum inhibitory concentration against Acinetobacter sp. CMX 669; format: functional; procedure, shortened: as §4
Pseudomonas aeruginosa [24] = test: Median dose against Pseudomonas aeruginosa A5007 in mouse after peroral administration at a dose of 100xLD50 in TEST 2.; format: functional; conditions: po; procedure, shortened: as §3
Enterococcus faecium = test: The in vitro antibacterial activity as minimum inhibitory concentration against Enterococcus faecium ATCC 8043; format: functional; procedure, shortened: as §4
Pseudomonas aeruginosa [25] = test: The in vitro antibacterial activity as minimum inhibitory concentration against Pseudomonas aeruginosa K799/61; format: functional; procedure, shortened: as §4
Klebsiella aerogenes = test: The in vitro antibacterial activity as minimum inhibitory concentration against Enterobacter aerogenes ATCC 13048; format: functional; procedure, shortened: as §4
Escherichia coli [26] = test: Median dose against Escherichia coli Juhl in mouse after peroral administration at a dose of 100xLD50 in TEST 2.; format: functional; conditions: po; procedure, shortened: as §3
Streptococcus agalactiae = test: The in vitro antibacterial activity as minimum inhibitory concentration against Streptococcus agalactiae CMX 508; format: functional; procedure, shortened: as §2
Klebsiella pneumoniae = test: The in vitro antibacterial activity as minimum inhibitory concentration against Klebsiella pneumoniae ATCC 8045; format: functional; procedure, shortened: as §4
[27] = Compound was tested for its water solubility at pH 7.5; format: physicochemical; conditions: aqueous, pH 7.5, pH 7.5
Procedure, shortened: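 Solubility measured by adding excess drug to a fixed volume of 0.05 M pH 7.5 potassium phosphate buffer at ambient temperature.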

[28] = Compound was tested for its water solubility in water.; format: ADME; conditions: read-out: S
Procedure, shortened: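 Solubility measured by adding excess drug to a fixed volume of distilled water at ambient temperature.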

Escherichia coli [29] = test: The in vitro antibacterial activity as minimum inhibitory concentration against Escherichia coli DC-2; format: functional; procedure, shortened: as §4
Escherichia coli [30] = test: Median dose against Escherichia coli Juhl cumulative mortalities in mouse after peroral administration at a dose of 100xLD50 in TEST 1.; format: functional; conditions: po
Procedure, shortened: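 Female CF-1 mice (~20 g) were challenged ip with 0.5 mL of 18-h BHI culture diluted in 5% hog gastric mucin to 100× LD50 (LD50 by Reed–Muench). Oral doses in distilled water were split equally at 1 and 5 h post-infection, with ≥3 dose levels and 10 mice each, plus untreated controls. ED50 was derived from day-6 cumulative mortality by trimmed logit.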

Streptococcus pyogenes [31] = test: The in vitro antibacterial activity as minimum inhibitory concentration against Streptococcus pyogenes 2548 INDUC; format: functional; procedure, shortened: as §2
Pseudomonas aeruginosa [32] = test: Median dose against Pseudomonas aeruginosa A5007 in mouse after subcutaneous administration at a dose of 100xLD50 in TEST 2.; format: functional; conditions: sc; procedure, shortened: as §3
Streptococcus pneumoniae [33] = test: Median dose against Streptococcus pneumoniae 6303 in mouse after peroral administration at a dose of 100xLD50 in TEST 1.; format: functional; conditions: po; procedure, shortened: as §3
Staphylococcus aureus [34] = test: The in vitro antibacterial activity as minimum inhibitory concentration against Staphylococcus aureus CMX 553; format: functional; procedure, shortened: as §2
Staphylococcus aureus [35] = test: Median dose against Staphylococcus aureus NCTC 10649 in mouse after peroral administration at a dose of 100xLD50 in TEST 2.; format: functional; conditions: po; procedure, shortened: as §3
Micrococcus luteus [36] = test: The in vitro antibacterial activity as minimum inhibitory concentration against Micrococcus luteus ATCC 9341; format: functional; procedure, shortened: as §4
Staphylococcus aureus [37] = test: The in vitro antibacterial activity as minimum inhibitory concentration against Staphylococcus aureus 45; format: functional; procedure, shortened: as §4
Escherichia coli [38] = test: The in vitro antibacterial activity as minimum inhibitory concentration against Escherichia coli KNK437; format: functional; procedure, shortened: as §4
Rattus norvegicus [39] = test: Effect on the spontaneous locomotor activity of rats at 0-15 min upon po administration of the compounds at a dose of 30 mg/kg; format: functional; procedure, shortened: as §1
Rattus norvegicus [40] = test: Effect on the spontaneous locomotor activity of rats at 0-15 min upon ip administration of the compounds at a dose of 15 mg/kg; format: functional; conditions: route intraperitoneal
Procedure, shortened: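 Rats were dosed ip; methylcellulose served as vehicle, and treatments were assigned randomly. Thirty minutes after dosing, each rat was placed in its own circular activity chamber. Activity was counted as photocell beam interruptions and recorded at 15 and 60 min after the test started. Values are mean counts ± SEM.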

CN[C@@H](C)Cc1ccccc1 [METHAMPHETAMINE]
Mean activity counts (Rattus norvegicus [1]): 1462

CC1CN(c2cc3c(cc2F)c(=O)c(C(=O)O)cn3-c2ccc(F)cc2F)CCN1 (stereo not drawn) [TEMAFLOXACIN]
MIC (Staphylococcus aureus [2]): 0.2 µg/mL (≈ 0.479 µM) | ED50 (Escherichia coli [3]): 0.6 mg/kg | MIC (Pseudomonas aeruginosa [4]): 0.39 µg/mL (≈ 0.934 µM) | MIC (Escherichia coli [5]): 0.005 µg/mL (≈ 0.012 µM) | logD [6]: -0.29 | MIC (Staphylococcus aureus [7]): 0.39 µg/mL (≈ 0.934 µM) | MIC (Escherichia coli [8]): 0.05 µg/mL (≈ 0.12 µM) | MIC (Streptococcus equinus): 1.56 µg/mL (≈ 3.74 µM) | ED50 (Pseudomonas aeruginosa [9]): 26.6 mg/kg | MIC (Burkholderia cepacia): 12.5 µg/mL (≈ 29.9 µM) | MIC (Streptococcus pyogenes [10]): 0.39 µg/mL (≈ 0.934 µM) | MIC (Staphylococcus aureus [11]): 0.1 µg/mL (≈ 0.24 µM) | MIC (Streptococcus pyogenes [12]): 0.78 µg/mL (≈ 1.87 µM) | ED50 (Staphylococcus aureus [13]): 1.3 mg/kg | MIC (Pseudomonas aeruginosa [14]): 0.39 µg/mL (≈ 0.934 µM) | ED50 (Staphylococcus aureus [15]): 6 mg/kg | MIC (Providencia stuartii): 3.1 µg/mL (≈ 7.43 µM) | MIC (Pseudomonas aeruginosa [16]): 0.39 µg/mL (≈ 0.934 µM) | MIC (Micrococcus luteus [17]): 1.56 µg/mL (≈ 3.74 µM) | ED50 (Staphylococcus aureus [18]): 1.5 mg/kg | ED50 (Pseudomonas aeruginosa [19]): 10.3 mg/kg | ED50 (Streptococcus pneumoniae [20]): 6.2 mg/kg | MIC [21]: 0.2 µg/mL (≈ 0.479 µM) | MIC (Escherichia coli [22]): 0.05 µg/mL (≈ 0.12 µM) | ED50 (Escherichia coli [23]): 0.5 mg/kg | MIC (Acinetobacter): 0.1 µg/mL (≈ 0.24 µM) | ED50 (Pseudomonas aeruginosa [24]): 26.6 mg/kg | MIC (Enterococcus faecium): 0.78 µg/mL (≈ 1.87 µM) | MIC (Pseudomonas aeruginosa [25]): 0.05 µg/mL (≈ 0.12 µM) | MIC (Klebsiella aerogenes): 0.1 µg/mL (≈ 0.24 µM) | ED50 (Escherichia coli [26]): 5 mg/kg | MIC (Streptococcus agalactiae): 0.78 µg/mL (≈ 1.87 µM) | MIC (Klebsiella pneumoniae): 0.05 µg/mL (≈ 0.12 µM) | solubility [27]: 670 µg/mL (≈ 1610 µM) | solubility [28]: 6500 µg/mL (≈ 15600 µM) | MIC (Escherichia coli [29]): 0.39 µg/mL (≈ 0.934 µM) | ED50 (Escherichia coli [30]): 3.7 mg/kg | MIC (Streptococcus pyogenes [31]): 0.39 µg/mL (≈ 0.934 µM) | ED50 (Pseudomonas aeruginosa [32]): 12.5 mg/kg | ED50 (Streptococcus pneumoniae [33]): 10.2 mg/kg | MIC (Staphylococcus aureus [34]): 0.2 µg/mL (≈ 0.479 µM) | ED50 (Staphylococcus aureus [35]): 3.2 mg/kg | MIC (Micrococcus luteus [36]): 3.1 µg/mL (≈ 7.43 µM) | MIC (Staphylococcus aureus [37]): 0.2 µg/mL (≈ 0.479 µM) | MIC (Escherichia coli [38]): 0.39 µg/mL (≈ 0.934 µM)

CCn1cc(C(=O)O)c(=O)c2cc3c(cc21)OCO3 [OXOLINIC ACID]
Mean activity counts (Rattus norvegicus [39]): 972

CN(C)CCCN1c2ccccc2Sc2ccc(Cl)cc21 [CHLORPROMAZINE]
Mean activity counts (Rattus norvegicus [40]): 31
